The subject of one data set is Plasmodium falciparum. Kind of data set: Antiplasmodial activity growth inhibition of chloroquine-resistant Plasmodium falciparum BHz 26/86 after 72 hrs. Type of data set: functional, organism-based. The following applies: BHz 26/86, 72 h. A digest of the protocol:
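Chloroquine-resistant Amazon isolate in continuous culture on human AB+ or A+ erythrocytes, RPMI 1640 + 10% human serum. Sorbitol-synchronized trophozoites at 1–2% parasitemia, 2.5% hematocrit. Compounds in 0.02% Tween 20, tested at 0.02 to 20 μM, 37°C. Growth inhibition versus drug-free control from blinded smear reading. IC50/IC90 by linear interpolation. Triplicate, three repeats.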

Data set [1] is described as follows: Toxicity against human HepG2A16 cells assessed as cell death at 450 ug/ml by MTT method. In kind it is cell-based. (In general: Formazan colour is commonly taken as a measure of viable cells.)

Our source for the IC90, Activity and IC50 values is ChEMBL document CHEMBL1150789, “Antiplasmodial activity of aryltetralone lignans from Holostylis reniformis” (Antimicrob Agents Chemother, 2007).

As a reminder, the IC90 is the concentration needed for an effect of 90%. The compound `CCN(CC)CCCC(C)Nc1ccnc2cc(Cl)ccc12` (centres undefined) [CHLOROQUINE] returned an IC90 in the data set with Plasmodium falciparum of 700 nM.

One may read the IC50 as the concentration needed to halve the response being measured. High values mean weaker potency in that assay, low ones greater potency in that assay. Take `COc1ccc([C@@H]2c3cc(OC)c(OC)cc3C(=O)[C@H](C)[C@H]2C)cc1OC`: the Activity in data set [1] was 30%. In the data set on Plasmodium falciparum, this compound displayed an IC50 of 200 nM and an IC90 of 3000 nM.

As for `COc1ccc([C@@H]2c3cc(OC)c(OC)cc3C(=O)[C@@H](C)[C@@H]2C)cc1OC`, the Activity in data set [1] amounted to 30%. In the data set with Plasmodium falciparum, this compound yielded an IC50 of 320 nM and a 90% effect concentration (IC90) of 4600 nM.

`COc1ccc([C@@H]2c3cc4c(cc3C(=O)[C@@H](C)[C@H]2C)OCO4)cc1OC`: the Activity in data set [1] is on record as 30%. In addition, in the data set on Plasmodium falciparum, 8000 nM corresponded to half-maximal inhibition (IC50) and the 90% effect level (IC90) was put at 19700 nM.

On to `COc1ccc([C@@H]2c3cc(OC)c(OC)cc3C(=O)[C@@H](C)[C@H]2C)cc1OC`, for which the Activity in data set [1] turned out to be 30%. In the data set with Plasmodium falciparum, this compound gave an IC50 of 630 nM and an IC90 of 2610 nM.

Regarding `COc1cc2c(cc1OC)[C@@H](c1ccc3c(c1)OCO3)[C@H](C)[C@H](C)C2=O`, in data set [1], the Activity is on record as 30%. Further, in the data set on Plasmodium falciparum, the IC50 is more than 140000 nM and the concentration for an effect of 90% (IC90) was more than 140000 nM.

`COc1cc2c(cc1OC)[C@@H](c1ccc3c(c1)OCO3)[C@@H](C)[C@H](C)C2=O`: in data set [1], the Activity was 30%. In the data set on Plasmodium falciparum, half-maximal inhibition (IC50) required 260 nM and the 90% effect level (IC90) was put at 3350 nM.
